Measured values: ChEMBL document CHEMBL4680061, “Unveiling the active isomer of cycloalanopine, a cyclic opine from Lactobacillus rhamnosus LS8, through synthesis and analog production” (2020)
≈ marks a conversion by molar mass, not a printed value. Calls of active or inactive are those of the source. The rule behind the calls is not given here.

Key:
Salmonella typhimurium [1] = assay: Antibacterial activity against Salmonella typhimurium ATCC 13311 assessed as bacterial growth inhibition after overnight incubation by spot-on-lawn assay; assay type: functional, Salmonella enterica subsp. enterica serovar Typhimurium; conditions: Salmonella enterica
How it was run: (§1)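 Overnight cultures were grown in Luria broth at 37 °C and used to seed 5 mL soft agar (0.75%) in the same medium, poured over 1.5% hard agar. Compounds in MQ-H2O or DMSO were two-fold serially diluted from stock, and 10 µL of each was spotted. After drying, plates were incubated overnight at 37 °C. Growth inhibition at each spot was scored, and MIC was taken from triplicates.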

Escherichia coli [2] = assay: Antibacterial activity against Escherichia coli ATCC 25922 assessed as bacterial growth inhibition after overnight incubation by spot-on-lawn assay; assay type: functional; how it was run: as §1
Acinetobacter baumannii [3] = assay: Antibacterial activity against Acinetobacter baumannii ATCC 19606 assessed as bacterial growth inhibition after overnight incubation by spot-on-lawn assay; assay type: functional; conditions: ATCC 19606 = CIP 70.34 = JCM 6841; how it was run: as §1
Pseudomonas aeruginosa [4] = assay: Antibacterial activity against Pseudomonas aeruginosa ATCC 14207 assessed as bacterial growth inhibition after overnight incubation by spot-on-lawn assay; assay type: functional; how it was run: as §1
Listeria monocytogenes [5] = assay: Antibacterial activity against Listeria monocytogenes ATCC 15313 assessed as bacterial growth inhibition after overnight incubation by spot-on-lawn assay; assay type: functional
How it was run: (§2)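 Lawns were prepared in All Purpose Tween medium at 25 °C: overnight cultures went into 5 mL soft agar (0.75%) poured onto 1.5% agar plates. Aqueous or DMSO solutions were two-fold serially diluted, and 10 µL aliquots were spotted and dried. Plates were incubated overnight at 25 °C. Inhibition was read at the spot locations, and MIC was based on triplicates.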

Staphylococcus aureus [6] = assay: Antibacterial activity against Staphylococcus aureus ATCC 25923 assessed as bacterial growth inhibition after overnight incubation by spot-on-lawn assay; assay type: functional
How it was run: (§3)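 Tryptic Soy Broth at 25 °C was used for culture and for the 0.75% soft-agar overlay, which was seeded from overnight cultures and poured onto 1.5% agar. Two-fold dilution series in MQ-H2O or DMSO were spotted (10 µL), dried, and incubated overnight at 25 °C. Growth inhibition at each spot was recorded, and MIC was derived from triplicate assays.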

Enterococcus faecalis [7] = assay: Antibacterial activity against Enterococcus faecalis ATCC 7080 assessed as bacterial growth inhibition after overnight incubation by spot-on-lawn assay; assay type: functional; how it was run: as §2
Salmonella typhimurium [8] = assay: Antibacterial activity against Salmonella typhimurium ATCC 13311 assessed as bacterial growth inhibition at 250 mg/ml after overnight incubation by spot-on-lawn assay; assay type: functional, organism-based; conditions: Salmonella enterica subsp. enterica serovar Typhimurium; how it was run: as §1
Escherichia coli [9] = assay: Antibacterial activity against Escherichia coli ATCC 25922 assessed as bacterial growth inhibition at 250 mg/ml after overnight incubation by spot-on-lawn assay; assay type: functional, organism-based; how it was run: as §1
Acinetobacter baumannii [10] = assay: Antibacterial activity against Acinetobacter baumannii ATCC 19606 assessed as bacterial growth inhibition at 250 mg/ml after overnight incubation by spot-on-lawn assay; assay type: functional, organism-based; conditions: ATCC 19606 = CIP 70.34 = JCM 6841; how it was run: as §1
Pseudomonas aeruginosa [11] = assay: Antibacterial activity against Pseudomonas aeruginosa ATCC 14207 assessed as bacterial growth inhibition at 250 mg/ml after overnight incubation by spot-on-lawn assay; assay type: functional, organism-based; how it was run: as §1
Listeria monocytogenes [12] = assay: Antibacterial activity against Listeria monocytogenes ATCC 15313 assessed as bacterial growth inhibition at 250 mg/ml after overnight incubation by spot-on-lawn assay; assay type: functional, organism-based; how it was run: as §2
Enterococcus faecalis [13] = assay: Antibacterial activity against Enterococcus faecalis ATCC 7080 assessed as bacterial growth inhibition at 250 mg/ml after overnight incubation by spot-on-lawn assay; assay type: functional, organism-based; how it was run: as §2
Staphylococcus aureus [14] = assay: Antibacterial activity against Staphylococcus aureus ATCC 25923 assessed as bacterial growth inhibition at 250 mg/ml after overnight incubation by spot-on-lawn assay; assay type: functional, organism-based; how it was run: as §3

| SMILES | MIC (Salmonella typhimurium [1]) | MIC (Escherichia coli [2]) | MIC (Acinetobacter baumannii [3]) | MIC (Pseudomonas aeruginosa [4]) | MIC (Listeria monocytogenes [5]) | MIC (Staphylococcus aureus [6]) | MIC (Enterococcus faecalis [7]) | Activity (Salmonella typhimurium [8]) | Activity (Escherichia coli [9]) | Activity (Acinetobacter baumannii [10]) | Activity (Pseudomonas aeruginosa [11]) | Activity (Listeria monocytogenes [12]) | Activity (Enterococcus faecalis [13]) | Activity (Staphylococcus aureus [14]) |
| --- | --- | --- | --- | --- | --- | --- | --- | --- | --- | --- | --- | --- | --- | --- |
| C[C@@H]1NCC(=O)NNC1=O | 19 mg/mL (≈ 133 mM) | 2.3 mg/mL (≈ 16.1 mM) | 19 mg/mL (≈ 133 mM) | 38 mg/mL (≈ 265 mM) | 38 mg/mL (≈ 265 mM) | 75 mg/mL (≈ 524 mM) |  |  |  |  |  |  |  |  |
| C[C@H]1N[C@H](CCCCN)C(=O)NNC1=O | 62 mg/mL (≈ 289 mM) | 31 mg/mL (≈ 145 mM) | 62 mg/mL (≈ 289 mM) |  | 16 mg/mL (≈ 74.7 mM) | 62 mg/mL (≈ 289 mM) | 16 mg/mL (≈ 74.7 mM) |  |  |  |  |  |  |  |
| C[C@@H]1N[C@@H](C)C(=O)NNC1=O |  |  |  |  |  |  |  | inactive | inactive | inactive | inactive | inactive | inactive | inactive |
| C[C@H]1N[C@H](C)C(=O)NNC1=O |  |  |  |  |  |  |  | inactive | inactive | inactive | inactive | inactive | inactive | inactive |
| C[C@H]1N[C@@H](CCCCN)C(=O)NNC1=O | 3.9 mg/mL (≈ 18.2 mM) | 0.49 mg/mL (≈ 2.29 mM) | 0.98 mg/mL (≈ 4.57 mM) | 62 mg/mL (≈ 289 mM) | 7.8 mg/mL (≈ 36.4 mM) | 31 mg/mL (≈ 145 mM) | 62 mg/mL (≈ 289 mM) |  |  |  |  |  |  |  |
| C[C@H]1NCC(=O)NNC1=O | 0.98 mg/mL (≈ 6.85 mM) | 0.06 mg/mL (≈ 0.419 mM) | 0.12 mg/mL (≈ 0.838 mM) | 3.9 mg/mL (≈ 27.2 mM) | 2 mg/mL (≈ 14 mM) | 2 mg/mL (≈ 14 mM) | 2 mg/mL (≈ 14 mM) |  |  |  |  |  |  |  |
| C[C@@H]1N[C@H](C)C(=O)NNC1=O | 26 mg/mL (≈ 165 mM) | 3.2 mg/mL (≈ 20.4 mM) |  | 52 mg/mL (≈ 331 mM) | 26 mg/mL (≈ 165 mM) | 26 mg/mL (≈ 165 mM) | 26 mg/mL (≈ 165 mM) |  |  |  |  |  |  |  |
